pIC50: −log10 of the molar value.
Assays:
[1] = tested on: Trypanosoma brucei rhodesiense; test: Antiparasitic activity against Trypanosoma brucei rhodesiense STIB900; assay type: functional, organism-based
Trypanosoma cruzi = test: Antiparasitic activity against Trypanosoma cruzi Tulahuen C2C4; assay type: functional, organism-based
Leishmania donovani = test: Antiparasitic activity against Leishmania donovani […]; assay type: functional, organism-based
In short: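 Leishmania donovani MHOM-ET-67/L82 tested as axenic amastigotes; IC50 determined.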

Plasmodium falciparum = test: Antiparasitic activity against Plasmodium falciparum K1; assay type: functional, organism-based
L6 = test: Cytotoxicity against rat L6 cells; assay type: cell-based
In short: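 Cytotoxicity was measured on rat skeletal myoblast L6 cells, with the IC50 as read-out.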

[2] = Selectivity index, ratio of IC50 for rat L6 cells to IC50 for Plasmodium falciparum K1; assay type: toxicity, cell-based; conditions: rat L6 cells (cytotoxicity) versus Plasmodium falciparum K1, read-out: Ratio IC50

Row | Structure (SMILES) | pIC50 [1] | pIC50 (Trypanosoma cruzi) | pIC50 (Leishmania donovani) | pIC50 (Plasmodium falciparum) | pIC50 (L6) | selectivity ratio [2]
1 | Clc1ccc2[nH]c3c[n+](Cc4ccc(-c5ccc(C[n+]6ccc7c(c6)[nH]c6ccc(Cl)cc67)cc5)cc4)ccc3c2c1 | 5.60 | < 4.34 | 4.16 | 7.25 | 4.64 | 408
2 | Clc1ccc2[nH]c3c[n+](CCOCC[n+]4ccc5c(c4)[nH]c4ccc(Cl)cc45)ccc3c2c1 | 5.92 | 4.29 | 5.07 | 7.74 | 4.32 | 2620
3 | Clc1ccc2[nH]c3c[n+](CCCCCCCC[n+]4ccc5c(c4)[nH]c4ccc(Cl)cc45)ccc3c2c1 | 6.05 | 4.50 | 5.64 | 7.74 | 5.12 | 423
4 | Clc1ccc2[nH]c3c[n+](C/C=C\C[n+]4ccc5c(c4)[nH]c4ccc(Cl)cc45)ccc3c2c1 | 5.96 | < 4.25 | 5.02 | 6.95 | 4.21 | 540
5 | Clc1ccc2[nH]c3c[n+](CCCCCCCCCC[n+]4ccc5c(c4)[nH]c4ccc(Cl)cc45)ccc3c2c1 | 5.96 | 4.44 | 6.05 | 7.85 | 5.09 | 575
6 | Clc1ccc2[nH]c3c[n+](CCCCCCCCCCCC[n+]4ccc5c(c4)[nH]c4ccc(Cl)cc45)ccc3c2c1 | 5.92 | 5.00 | 6.22 | 7.64 | 5.37 | 186
7 | Clc1ccc2[nH]c3c[n+](Cc4ccc(C[n+]5ccc6c(c5)[nH]c5ccc(Cl)cc56)cc4)ccc3c2c1 | 6.00 | < 4.29 | 4.70 | 6.65 | 4.76 | 78
8 | Clc1ccc2[nH]c3c[n+](Cc4cccc(C[n+]5ccc6c(c5)[nH]c5ccc(Cl)cc56)c4)ccc3c2c1 | 5.92 | 5.23 | 6.70 | 6.92 | 5.42 | 32
9 | C[n+]1ccc2c(c1)[nH]c1ccc(Cl)cc12 [NOSTOCARBOLINE] | 4.15 | < 4.06 | 4.46 | 6.71 | 3.92 | 622
10 | Clc1ccc2[nH]c3c[n+](CCCCCC[n+]4ccc5c(c4)[nH]c4ccc(Cl)cc45)ccc3c2c1 | 5.92 | 4.44 | 5.18 | 7.70 | 4.44 | 1810
11 | Clc1ccc2[nH]c3c[n+](CC#CC[n+]4ccc5c(c4)[nH]c4ccc(Cl)cc45)ccc3c2c1 | 5.19 | 4.97 | 4.46 | 6.13 | 4.55 | 39
12 | O=C(O)c1cn(C2CC2)c2cc(N3CCN(Cc4ccc(C[n+]5ccc6c(c5)[nH]c5ccc(Cl)cc56)cc4)CC3)c(F)cc2c1=O | 4.03 | < 4.35 | 4.21 | < 5.13 | 3.92 | –
